VIM-2 inh: blocks Pseudomonas aeruginosa VIM-2 metallo-beta-lactamase; purified VIM-2, nitrocefin hydrolysis, epi-absorbance fluorescence; inhibition, % at 5.6 µM; 0.89% of 290,000 active; AID 1527;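 active means inhibition above the mean of all tested compounds plus 3 SD, cutoff set per screening run, cut at about 7.5% in these data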;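 further: red hydrolysis product quenches plate fluorescence so inhibitors raise well fluorescence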
HGIII-sPLA2 inh: Blocks human group III sPLA2 activity; 0.56% of 370,000 active; inhibition, % at 12.2 µM; QFRET BODIPY PC-A2 liposome hydrolysis, fluorescence; AID 743126; Q9NZ20;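 active means inhibition above mean plus 3 SD of compounds lying within the high and low control bounds, cut at about 19% in these data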
IMP-1 inh: inhibitors of Pseudomonas aeruginosa IMP-1 metallo-beta-lactamase; purified IMP-1, nitrocefin hydrolysis, epi-absorbance fluorescence; inhibition, % at 5.6 µM; 0.45% of 290,000 active;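 active means inhibition above the mean plus 3 SD of all compounds in the same screening run, cut at about 4.5% in these data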
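System – purified recombinant IMP-1 beta-lactamase · Input – IMP-1 dispensed at 0.2 nM · Timing – 15 min preincubation plus 25 min reaction at 25 °C · Signal – Epi-absorbance fluorescence, 480 nm excitation, 530 nm emission · Measure – percent IMP-1 inhibition derived from blank-referenced optical density · Controls – Enzyme-plus-DMSO low control, enzyme-free DMSO high control · Replication – singlicate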
PfM18AAP inh-1: blocks P. falciparum M18 aspartyl aminopeptidase; AID 1822; inhibition, % at 7.35 µM; recombinant PfM18AAP, H-Glu-NHMec fluorogenic cleavage; 1.2% of 290,000 active;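 active means inhibition above the campaign mean inhibition over all tested compounds plus 3 SD, cut at about 28% in these data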
PfM18AAP inh-2: confirmation of Plasmodium falciparum M18 aspartyl aminopeptidase inhibitors. inhibition, % at 7.35 µM. recombinant PfM18AAP, H-Glu-NHMec fluorogenic cleavage. AID 2170. shares compounds with PfM18AAP inh-1. 28% of 2,400 active;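 active means mean inhibition over replicate wells above the hit cutoff set for the earlier primary screen, cut at about 29% in these data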
CTSL1 counter: counter-screen for PFM18AAP inhibitors: confirmation of human cathepsin L inhibitors. purified cathepsin L1, Z-Leu-Arg-MCA fluorescence. 2,400 tested, under 10 active. inhibition, % at 5.96 µM. AID 2178. shares compounds with PfM18AAP inh-1;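 active means average inhibition across replicates above the hit cutoff set in the earlier primary screen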
Target sequence (P07711 whole entry, looked up): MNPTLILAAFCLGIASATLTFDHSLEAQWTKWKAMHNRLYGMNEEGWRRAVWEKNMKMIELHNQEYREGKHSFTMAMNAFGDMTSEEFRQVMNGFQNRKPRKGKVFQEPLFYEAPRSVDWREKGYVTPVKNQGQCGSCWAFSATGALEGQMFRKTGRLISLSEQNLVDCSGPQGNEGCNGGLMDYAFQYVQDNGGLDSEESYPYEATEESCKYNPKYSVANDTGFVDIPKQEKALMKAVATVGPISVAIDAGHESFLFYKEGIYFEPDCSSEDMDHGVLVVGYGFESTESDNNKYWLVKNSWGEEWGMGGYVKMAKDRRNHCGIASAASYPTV
A number is an active result; - = inactive; . = no result shown. Rows were chosen to be rich in hits. Some 2.4% of all compounds tested hit in one or more screens of this group.

SMILES	VIM-2 inh	HGIII-sPLA2 inh	IMP-1 inh	PfM18AAP inh-1	PfM18AAP inh-2	CTSL1 counter
COCCCNC(=O)C[C@H]1C[C@@]2(C(=O)OC)C(=C[C@H](C(C)C)O[C@@H]2C2CC2)N(Cc2ccc(Cl)cc2Cl)C1=O	.	-	.	.	.	.
CCN1/C(=C2\C(=O)N(C)C(=S)N2C)C=Cc2cc(OC)ccc21	-	-	-	34	-	-
CCOC(=O)N1CCN(C(=O)CSc2ccc(C(F)(F)F)cc2[N+](=O)[O-])CC1	-	-	-	-	.	.
O=C(NCc1n[nH]c(=S)n1-c1cccc(C(F)(F)F)c1)c1ccco1	-	-	-	34.5	-	-
O=C(CNC(=O)c1ccccn1)N=Nc1c(O)[nH]c2ccccc12	-	-	-	51	-	-
CCSc1ccccc1C(=O)Nc1ccc(S(=O)(=O)NC(C)=O)cc1	-	-	-	32.0	-	-
O=C(Nc1ccc(F)cc1)C(c1ccccc1OC(F)(F)F)N1CCN(C(=O)c2ccco2)CC1 (centres undefined)	.	-	.	.	.	.
CCN(CC)c1ccc(/C=N/n2c(=S)[nH]nc(C)c2=O)cc1	-	-	-	35	-	-
CCOC(=O)Cc1csc(NC(=O)CSc2nnc(-c3ccc(F)cc3)o2)n1	-	-	-	-	.	.
Nc1ncnc2c1ncn2[C@@H]1O[C@H](C(=O)N[C@H](CO)Cc2ccc(O)cc2)[C@@H](O)[C@H]1O	.	-	.	.	.	.
CC1CCCN(C(=O)c2nn(C)c3c2CSc2ccccc2-3)C1 (centres undefined)	-	-	-	42	-	-
C=CCn1c(-c2cc3cccc(OC)c3o2)n[nH]c1=S	-	-	-	33.1	-	-
Cc1cc(C)c2c(=O)n(CC(=O)NCCCN3CCOCC3)sc2n1	-	.	-	54	32	-
O=C(O)c1cccc(N/N=C/c2cc(Br)cc(Br)c2O)c1	-	-	-	-	.	.
O=C(NCCc1c[nH]c2ccccc12)c1ccc([N+](=O)[O-])o1	.	-	.	.	.	.
C/C(=N\Nc1cccc(C(=O)O)c1)c1ccc(Cl)s1	-	-	-	41	-	-
N#Cc1c(SCC(=O)Nc2nncs2)sc2c(O)cc(=O)[nH]c12	-	-	-	53.0	28.6	-
O=C(Cn1cc(C(F)(F)F)ccc1=O)Nc1ccc2c(c1)OCO2	.	-	.	.	.	.
O=c1c2ccccc2nc2n1CCC2	-	-	-	46	-	-
C[C@@H]1CCN(C2CC2)S(=O)(=O)c2ccc(N3CCC[C@H]3CO)cc2O1	.	-	.	.	.	.
N#CCC(=O)N/N=C1\CCCCC1C1CCCCC1 (centres undefined)	-	-	-	44	-	-
COc1ccc(CC(=O)Nc2cccc(-c3ccc4nnc(C)n4n3)c2)cc1	-	-	-	-	.	.
O=C(NC1=N[C@@]2(C=C3CCCCC3n3c(=O)n(-c4ccccc4)c(=O)n32)CN1Cc1ccccc1)c1ccccc1 (some centres undefined)	.	-	.	.	.	.
CC(CC(=O)N1CCN(c2cccc(Cl)c2)CC1)S(=O)(=O)c1ccc2c(c1)NC(=O)CO2 (centres undefined)	-	-	-	-	.	.
Cc1ccc(NC(=O)CN2C(=O)NC3(CCCCCC3)C2=O)cc1Cl	.	-	.	.	.	.
SMILES	VIM-2 inh	HGIII-sPLA2 inh	IMP-1 inh	PfM18AAP inh-1	PfM18AAP inh-2	CTSL1 counter
COc1ccc(-n2c(O)c(/C=C3\C=Nc4ccccc43)c(=O)[nH]c2=O)cc1	-	-	-	32	-	-
CCC(C)n1ncn(-c2ccc(N3CCN(c4ccc(O)cc4)CC3)cc2)c1=O (centres undefined)	-	-	-	34	-	-
CCCCCC(=O)N1C[C@H](n2cc(C3CC3)nn2)[C@@H](O)C[C@@H]1c1ccccc1	.	-	.	.	.	.
OC(c1ccc(Cl)cc1)c1ncc(-c2cccc(C(F)(F)F)c2)[nH]1 (centres undefined)	.	-	.	.	.	.
Cc1cccc(C)c1NC(=O)COC(=O)c1ccc2c(c1)OCO2	-	-	-	-	.	.
COCCCNC(=S)NNC(=O)c1ccc2c(c1)OCO2	-	-	-	35.2	-	-
O=C1NC(=O)/C(=C\c2ccc(N3CCOCC3)o2)N1	-	-	-	37	-	-
N#Cc1c(N)oc(-c2ccc3c(c2)OCO3)c1-c1ccc2c(c1)OCO2	-	-	-	48	-	-
Cc1ccc(S(=O)(=O)Nc2nc(C)cc(NN)n2)cc1	-	-	-	40	29	-
C(=C\c1ccco1)/C1=NN(c2ccccc2)C(c2ccco2)C1 (centres undefined)	-	.	-	-	.	.
Fc1ccccc1NC(=S)Nn1cnnc1	-	-	-	75	54	-
C#CCNC(=O)C[C@H]1C[C@@]2(C(=O)OC)C(=C[C@H](COCc3ccccc3)O[C@@H]2C)N(Cc2ccccc2)C1=O	.	-	.	.	.	.

From PubChem BioAssay
